Source: PubChem BioAssay (several laboratories)
Compounds with a hit are over-represented: about 5.7% of the library has one in this group of screens.
CSC inhib = cancer stem cell viability inhibitors, primary screen, luminescence | cancer stem cell-like cells viability | inhibition, % at 7.5 µM | 300,000 tested, 1.1% active | AID 2717, 2010; in the data active = inhibition above about 75%; inconclusive = no clear call, values can overlap the other calls; tested in HMLE shEcad cells
Mdm2-MdmX inh = inhibitors of human Mdm2-MdmX association, primary screen, cell-based, luminescence, split luciferase, SaOS-2, uHTS; 330,000 tested, 3% active; inhibition, % at 8 µM; Protein Mdm4 (Homo sapiens) + E3 ubiquitin-protein ligase Mdm2 (Homo sapiens), …; SaOS-2 split-luciferase Mdm2/MdmX complementation;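 active = inhibition of at least 50% at 8 µM in the primary screen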
Calb FLC = C. albicans growth inhibition with fluconazole, primary screen, CaCi-2 strain, Alamar Blue fluorescence | growth inhibition, % (no concentration beside the values) | C. albicans CaCi-2 (fluconazole-resistant clinical isolate) + fluconazole, 48 h | 300,000 tested, 0.57% active;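 active = growth inhibition above about 58% in most replicates, limit read from the data, passing the limit was not always enough; inconclusive = exactly half the replicates above a set limit; inactive = most replicates below a set limit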;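 also: all wells also contain fluconazole at 8 µg/ml as a sub-toxic cotreatment; 0% = median of DMSO wells and 100% = median of geldanamycin control wells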
Beta cell apopt = inhibitors of cytokine-induced beta cell apoptosis, primary screen, luminescence | INS-1E cytokine-induced death, ATP luminescence, 48 h; percent of positive-control rescue, neutral wells zero | protection from apoptosis, % (test concentration not listed) | 300,000 tested, 0.8% active | AID 435005, 2010;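 active = Every replicate reaches about 75%, or at least half do and their mean reaches it too, limit read from the data; inconclusive = At least half of replicates reach the limit but their mean does not; inactive = Under half of replicates reach the limit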;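 also: 0% = cytokine-treated negative control wells and 100% = positive control rescue; higher means more ATP so stronger rescue from cytokine killing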
T cruzi repl = inhibitors of intracellular T. cruzi growth, primary screen, luminescence, NIH3T3 host cells; T. cruzi beta-gal in NIH3T3, 90 h; inhibition, % (no concentration beside the values); 300,000 tested, 1.4% active; AID 1885, 2009;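 active = mean inhibition across valid replicates above about 55%, limit read from the data; inconclusive = mean below that limit but half or more replicates reach it; inactive = mean below it, under half of replicates reach it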;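 also: signal also drops with host cell toxicity which is not excluded here; 0% = plate median of DMSO wells and 100% = zero luminescence signal; higher percent means less beta-gal luminescence so fewer parasites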
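System: Mouse NIH/3T3 fibroblasts infected with β-gal-expressing T. cruzi Tulahuen C4 | Quantity: NIH/3T3 cells, 5,000 per well | Reagent: 5000 reporter trypomastigotes per well | Dosing: Compound pinned at 50 nL/well, DMSO | Schedule: 3 h host attachment, then at least 90 h co-culture | Detection: GalScreen luminescence, 60 min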
SKKanGAS inh = S. pyogenes SKKanGAS growth inhibitors in kanamycin, primary screen, streptokinase expression inhibitor project, SKKanGAS strain, BacTiter-Glo luminescence; 6 h; 300,000 tested, 1.3% active; AID 1662, 2009; inhibition, % at 7.5 µM;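 active = mean replicate score, as percent of positive control median, at least 50; inconclusive = mean below 50 but one replicate at or above 50; inactive = mean and every replicate below 50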;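 also: strain carries kanamycin resistance gene driven by streptokinase promoter and grows in 40 µg/ml kanamycin; loss of luminescence reflects streptokinase promoter inhibition or plain growth inhibition; 0% = median of DMSO wells and 100% = positive control at its reference dose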
Mdm2-MdmX conf = Mdm2-MdmX complex disruptors, retested hits, confirmation, luminescence, single concentration; shares compounds with Mdm2-MdmX inh; Mdm2-MdmX binding, luminescent assay; inhibition, % at 8 µM; 10,000 tested, 55% active; AID 489028, 2010; in the data active = inhibition above about 40%
FLuc counter = full-length luciferase signal inhibition, confirmation, counter-screen for Mdm2/MdmX interaction inhibitor project, cell-based, single concentration, SaOS-2; inhibition, % at 8 µM; shares compounds with Mdm2-MdmX inh; SaOS-2 full-length luciferase counterscreen, luminescence; 6,200 tested, 77% active; AID 504607, 2011;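 active = mean inhibition at 8 µM reaching about 37%, which flags the compound as non-specific, limit read from the data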;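 also: p53-null SaOS-2 cells with luciferase driven by a doxycycline-inducible promoter; compound on cells about two nights before reading with doxycycline added after day one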
The depositor's hits bear a star; ? = inconclusive; . = no result shown.

SMILES	CSC inhib	Mdm2-MdmX inh	Calb FLC	Beta cell apopt	T cruzi repl	SKKanGAS inh	Mdm2-MdmX conf	FLuc counter
N/C(=N\OC(=O)c1ccc2ccccc2c1)c1ccccc1Cl	-6.8	100.3*	24.7	-6.3	71.5*	8.3	68.0*	77.5*
CCCNC(=O)c1ccc2c(=O)c(O)c(-c3ccc(F)cc3)[nH]c2c1	4.0	68.7*	88.9*	13.5	-15.1	1.6	18.8	.
CCCc1ccc(C2C3=C(CC(C)(C)CC3=O)NC3=C2C(=O)c2ccccc23)cc1 (stereo not given)	88.7*	76.0*	105.5*	34.9	45.0	26.1	-2.0	.
COc1cc(/C=N/O)ccc1OCc1ccc(C(=O)O)cc1	-9.5	83.5*	-7.6	-1.1	-2.8	12.9	77.5*	21.1
Cc1ccc(Nc2nc(N)nc(CC#N)n2)cc1	-5.9	-2.3	16.9	4.0	1.4	4.9	.	.
N/C(=N\OC(=O)c1ccc([N+](=O)[O-])cc1Cl)c1ccccn1	5.7	54.0*	23.0	11.6	39.2	2.0	37.0	.
CCOc1ccc(N(CC(=O)NCc2ccccc2C)S(C)(=O)=O)cc1	-11.8	-10.9	6.7	1.2	1.6	-1.7	.	.
COc1ccc(C(C(=O)NC2CCCCC2)N(Cc2cccs2)C(=O)Cc2c[nH]c3ccccc23)cc1 (stereo not given)	10.8	-5.0	68.0	24.1	40.6	28.5	.	.
O=C(c1ccc(Cn2c(=O)[nH]c3ccccc3c2=O)cc1)N1CCN(c2ccc(Cl)cc2)CC1	16.9	65.0*	40.8	24.4	42.5	25.9	33.9	.
CC1CCN(Cc2c(O)ccc3c(=O)c(-c4nc5ccccc5s4)c(N)oc23)CC1	.	50.7*	-7.4	2.1	27.8	0.8	21.9	.
C/C(=N\NC(=O)c1ccncc1)c1cccc(NC(=O)c2ccc(Cl)s2)c1	-1.1	19.7	-11.5	1.4	.	.	.	.
O=C(CSc1ncn[nH]1)N/N=C/c1ccc(C(F)(F)F)cc1	-8.5	25.3	6.9	-2.1	3.2	0.4	.	.
COc1ccc(OC)c(C2=Nn3c(nnc3-c3ccncc3)SC2)c1	-6.2	14.8	?	3.6	16.5	4.9	.	.
C=C(C)CNC(=S)NNC(=O)CCn1c2ccc(Cl)cc2c2cc(Cl)ccc21	102.2*	54.0*	1.6	4.6	3.6	73.7*	17.6	.
COc1ccccc1/C=C/C=C1\Oc2c(ccc(O)c2CN(C)C)C1=O	0.6	60.7*	1.5	-9.0	4.8	2.7	42.8*	44.1*
Cc1cc(Nc2cc(Cl)nc(Sc3ccc(NC(=O)C4CC4)cc3)n2)n[nH]1	23.6	69.2*	37.5	-7.3	45.4	31.2	51.2*	52.5*
Cc1nn(-c2ccc(N3CCCCC3)nn2)c(C)c1CCC(=O)Nc1ccc(F)c(F)c1	-14.2	-93.0	-1.8	4.4	-3.0	11.6	.	.
C[C@@H](NC(=O)[C@@H]1Cc2ccccc2CN1)C(=O)Nc1ccc2c(c1)OCO2	9.5	2.6	?	1.4	-4.1	4.3	.	.
CCOc1ccc(S(=O)(=O)NCCC(=O)OCC(=O)c2ccc(NC(C)=O)cc2)cc1	-13.1	15.7	-13.9	.	-8.1	1.4	.	.
CCOC(=O)c1ccc(-c2cccc(-c3cc(=O)oc4cc(OC)cc(OC)c34)c2)cc1	.	38.9	.	.	.	.	.	.
CCCn1cc(CN2CCCC(C(=O)c3cccc(OC(C)C)c3)C2)c(C)n1 (stereo not given)	3.9	23.8	-12.0	0.7	?	-2.2	.	.
CCCc1c(NC(=O)Nc2ccc(F)cc2)cnn1-c1ccc(Cl)cc1	24.7	61.3*	2.7	2.4	1.9	30.5	32.5	.
COc1cc2ncc(S(=O)(=O)c3ccccc3)c(N3CCCC(C)C3)c2cc1OC (stereo not given)	8.7	50.9*	-4.0	11.2	35.3	43.8	17.9	.
CN(C)CCCNC(=O)/C(=C\c1ccc(-c2ccc(Br)cc2)o1)NC(=O)c1ccccc1	14.1	100.3*	-1.3	12.2	26.9	1.0	52.0*	29.2
Cc1cc(C)n(CCC(=O)N/N=C/c2ccc(O)cc2)n1	-1.2	-6.1	1.0	-4.8	-15.0	-11.3	.	.
SMILES	CSC inhib	Mdm2-MdmX inh	Calb FLC	Beta cell apopt	T cruzi repl	SKKanGAS inh	Mdm2-MdmX conf	FLuc counter
CC(=O)Nc1ccc(C(=O)N/C(=C/c2ccccc2)C(=O)NCc2ccco2)cc1	-12.4	8.9	7.6	-0.6	-10.9	-12.1	.	.
Cc1ccc(NC2CCCN(C(=O)CCCN3CCCCC3=O)C2)cc1C (stereo not given)	-15.7	14.1	10.3	1.7	14.5	-0.9	.	.
Clc1ccc(CSc2ncnc3nc[nH]c23)cc1	49.7	19.4	13.2	-4.1	-32.1	-4.5	.	.
O=C1C=C(c2ccc3ccccc3c2)C[C@@H](c2ccc(F)cc2)C1	30.0	52.0*	.	2.7	.	.	-6.2	.
COc1ccc(C2=NS(=O)(=O)N(C)C(C(=O)NCc3ccc(F)cc3)=C2)cc1OC	-24.4	12.2	-3.1	-1.9	5.4	-3.3	.	.
NNc1nc2c(-c3cccc(C(F)(F)F)c3)nnn2c2ccccc12	50.1	56.0*	11.7	25.8	-2.2	15.0	22.1	.
COc1ccc(-c2c(C#N)c(N)nc(Sc3ccc(Cl)cc3)c2C#N)cc1	17.3	33.0	-17.0	36.1	8.2	0.0	.	.
CC1=CC(C)(C)N(S(=O)(=O)c2ccc(C)cc2)c2ccc(C)cc21	.	54.2*	8.9	.	42.5	4.5	60.7*	107.8*
COc1ccc(NC(=O)c2nc(C)c(C3(C)CC(c4cccnc4)=NO3)s2)cc1 (stereo not given)	5.9	60.3*	-16.8	13.0	4.4	6.9	59.0*	65.7*
CCCNC(=O)C(Cc1ccc(Cl)cc1)NC(=O)c1ccc(-c2ccccc2)cc1 (stereo not given)	5.0	58.7*	.	24.4	.	.	17.2	.
CC(=O)O[C@H]1C(=O)[C@@]2(C)[C@H]([C@H](OC(=O)c3ccccc3)[C@]3(O)C[C@H](OC(=O)[C@H](O)[C@@H](NC(=O)c4ccccc4)c4ccccc4)C(C)=C1C3(C)C)[C@]1(OC(C)=O)CO[C@@H]1C[C@@H]2O	62.6	65.2*	.	-14.8	.	.	64.5*	56.8*
NC(=S)N1OC[C@@H]2COc3ccc4ccccc4c3[C@@H]21	20.8	69.5*	-7.8	-5.6	0.8	6.5	52.9*	46.3*
CC(/C=C(\NC(=O)c1ccccc1)C(=O)N=Nc1c(O)[nH]c2ccc(C)cc12)=C\c1ccccc1	15.0	64.3*	50.2	34.0	48.1	42.0	46.7*	81.9*
